Source: PubChem BioAssay (several laboratories)
ALR inh: inhibitors of human ALR sulfhydryl oxidase, primary screen, biochemical, H2O2 detection, HRP-luminol luminescence, single point; 290,000 tested, 3.8% active; inhibition, % (concentration not given with the values); FAD-linked sulfhydryl oxidase ALR (Homo sapiens), P55789; purified ALR, DTT oxidation;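 active means mean replicate inhibition above about 79%, with every replicate also reaching it, limit read from the data; inconclusive means only one of the two criteria met; inactive means mean below limit and not every replicate reaching it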
Target sequence (P55789 whole entry, looked up): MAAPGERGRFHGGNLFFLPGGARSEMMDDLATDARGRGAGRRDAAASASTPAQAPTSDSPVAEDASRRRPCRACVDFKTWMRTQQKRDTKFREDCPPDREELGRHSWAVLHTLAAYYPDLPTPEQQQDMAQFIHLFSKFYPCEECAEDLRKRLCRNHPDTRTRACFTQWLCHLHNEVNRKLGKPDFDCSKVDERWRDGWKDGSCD
HSF1 activator: HSF-1 activators, primary screen, NIH3T3-HGL cells, MG132 stress, luminescence, single point; 300,000 tested, 1.7% active; NIH3T3-HGL HSF-1 luciferase reporter, 8 h; 100% = twice DMSO control signal; activation, % at 9 µM; AID 504408, 2011;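 active means mean replicate activation of at least 50% with a set share of replicates each reaching 50%; inconclusive means only one of those two conditions met; inactive means mean below 50% and too few replicates reaching it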;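 further: 0% = median of the neutral control wells and 100% = twice that signal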
core dimer inh: inhibitors of HCV core protein dimerization, primary screen, biochemical, TR-FRET, high-throughput | TR-FRET GST/Flag-core106 dimerization, 1536-well | inhibition, % at 5 µM | 300,000 tested, 0.33% active | AID 1899, 2009;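 active means inhibition above the mean of all tested compounds plus 3 SD, set per screening campaign, cut at about 45% in these data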
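Assay system: GST-tagged and Flag-tagged HCV core protein residues 1-106 / Times: compound-protein-antibody incubation 4 h at 22.5 °C / Signal: time-resolved FRET, ex 340 nm, em 617 and 671 nm / Evaluation: % inhibition based on acceptor/donor emission ratio / Benchmarks: wells lacking GST-core106 and wells with excess unlabelled core106 / Repeats: singlicate, one well per compound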
AI-2 QS modul: Vibrio harveyi AI-2 quorum sensing modulators, primary screen, JMH597 strain, luminescence/OD600 ratio | 300,000 tested, 0.4% active | activity change, % at 7.5 µM | Vibrio harveyi JMH597 AI-2 luminescence/OD600 ratio, 9 h; stronger effect = lower value; strain lacks LuxN and CqsS sensors; 0 = neutral-control median; in the data active means activity change below about -75%, passing the limit was not always enough; inconclusive means no clear call, values can overlap the other calls;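 further: luminescence divided by OD600 gain over 9 h not by final OD600 alone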
HSF1 inhib: HSF1 inhibitors in luciferase reporter cells, primary screen, cell-based, NIH3T3, luminescence; 300,000 tested, 0.77% active; activity change, negative = inhibition, % at 7.5 µM (by protocol); NIH3T3-HGL HSE-luciferase, MG132-induced, luminescence 8 h; stronger effect = lower value;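 active means more than half of replicate wells show activity change below -50%, luminescence cut by over half; inconclusive means some wells, but at most half, below -50%; inactive means no replicate well below -50%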;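 further: luciferase reports HSF-1 transcriptional activity via heat shock element; 0% = median of DMSO wells and -100% = zero luminescence signal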
PHOSPHO1 inh: PubChem AID 1565 | Phosphoethanolamine/phosphocholine phosphatase (Homo sapiens), Q8TCT1 | recombinant PHOSPHO1, absorbance phosphatase assay | inhibition, % at 13.3 µM | 290,000 tested, 1.1% active; in the data active means inhibition above about 60%
Target sequence (Q8TCT1 whole entry, looked up): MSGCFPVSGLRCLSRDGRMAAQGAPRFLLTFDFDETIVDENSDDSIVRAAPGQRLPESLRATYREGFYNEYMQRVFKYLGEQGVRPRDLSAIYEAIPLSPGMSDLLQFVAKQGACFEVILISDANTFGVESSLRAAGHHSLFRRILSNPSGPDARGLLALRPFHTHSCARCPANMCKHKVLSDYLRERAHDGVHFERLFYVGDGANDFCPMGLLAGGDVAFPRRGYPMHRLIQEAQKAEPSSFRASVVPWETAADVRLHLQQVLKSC
An asterisk follows results filed as active; ? = inconclusive; . = no result shown. Most compounds without a hit are left out; they make up all but 6.8% or so of the library.

SMILES | ALR inh | HSF1 activator | core dimer inh | AI-2 QS modul | HSF1 inhib | PHOSPHO1 inh
CC(C)CC1Nc2ccc(C(=O)NCCCN3CCOCC3)cc2NC1=O (stereo unspecified) | -22.8 | -55.0 | 0.4 | 18.8 | -39.4 | 34.8
CC(C)(C)c1ccc(O)c(/C=N\O)c1 | -2.0 | 13.8 | 8.0 | -0.6 | 4.2 | 11.5
O=C(/C=C/c1ccco1)NCC1OCCc2ccccc21 (stereo unspecified) | 98.1* | -1.9 | 12.6 | 3.7 | -3.1 | 41.5
COc1ccc(-c2ccc3c(N)c(C(=O)NC(C)C)sc3n2)cc1OC | 19.5 | 3.6 | 1.0 | 3.4 | 9.2 | 1.8
COc1ccc(N2CCN(C(CNS(=O)(=O)c3cccs3)c3cccnc3)CC2)cc1 (stereo unspecified) | 55.3 | 1.2 | 2.3 | 16.2 | -5.1 | 17.9
O=C(N/N=C/c1ccc([N+](=O)[O-])cc1)c1cc(-c2ccc3c(c2)OCO3)n[nH]1 | 0.1 | 8.5 | -1.4 | 19.7 | -1.4 | 41.6
O=C(CCN1CCOCC1)c1ccccc1 | 8.5 | -3.7 | -6.1 | 9.9 | -4.5 | 3.9
C=CC(=O)Oc1ccc(N2Cc3ccccc3C2=O)cc1 | 8.3 | 69.9* | 6.4 | -1.4 | 63.4 | .
Oc1ccccc1C1CC(c2cccs2)=NC(c2ccc(Cl)cc2)N1 (stereo unspecified) | 12.0 | 34.9 | 1.6 | 25.0 | 23.7 | 17.9
COc1cccc(-c2nnc(SCc3ccc(C#N)cc3)n2Cc2ccco2)c1 | 1.2 | -5.8 | 12.5 | 30.4 | -2.0 | 65.4*
Cc1nc2ccccc2nc1SCC(=O)N1CCC(C)CC1 | -10.0 | 49.1 | 12.8 | 26.9 | 13.5 | 28.4
CCOC(=O)CSc1cc(C)nc2ccc(OC)cc12 | 98.1* | 30.2 | -1.8 | 9.0 | 13.7 | -14.7
COc1ccc(S(=O)(=O)N2CCN(C(=O)NCc3ccc(C)cc3)CC2)cc1 | 1.0 | -16.8 | -11.8 | 26.5 | -3.5 | 18.7
O=C1CSC(c2ccccc2)N1c1ccc([N+](=O)[O-])cc1 (stereo unspecified) | 98.6* | 12.9 | -0.5 | 13.1 | 3.8 | .
COc1ccc(CNC(=S)Nc2ccc(-c3ccccc3)cc2)cc1 | 95.3* | -38.1 | 7.8 | 24.9 | -40.2 | -7.7
Cc1cccc2c1cnn2C(=O)Nc1ccccc1Cl | -7.9 | 29.9 | -1.9 | 34.0 | 10.4 | 34.0
Cc1cc(C)cc(Oc2ccc(N)cc2)c1 | 98.5* | 7.7 | -1.2 | 20.5 | 5.0 | 39.3
Cc1ccc(N2C(=O)CSC2c2cccnc2)cc1F (stereo unspecified) | 99.5* | -7.8 | -8.1 | 10.4 | -7.0 | 33.8
O=C(CNC(=O)c1cccs1)NCC(=O)OCc1c(Cl)cccc1Cl | -8.1 | -4.0 | 5.2 | 35.2 | 1.2 | 19.4
COc1ccc(C(=O)OCc2csc(C)n2)c(O)c1 | 11.4 | 64.8* | -1.5 | 17.4 | 25.6 | 31.7
Cc1ccc(C)c(-c2csc(N/N=C/c3ccco3)n2)c1 | 4.2 | 7.6 | 1.2 | 13.5 | 4.3 | 9.1
CC(=O)N1N=C(c2ccncc2)OC12CCCCC2 | -1.4 | -9.7 | -2.0 | 17.5 | -12.1 | 62.3*
COc1ccccc1N1CCN(C(=O)CCc2nnc3ccc(N4CCC(C)CC4)nn23)CC1 | 5.9 | -1.5 | 6.5 | 17.0 | -0.6 | 42.6
CCc1cc2c(=O)n(Cc3ccco3)c(SCc3c(C)noc3C)nc2s1 | 99.0* | 5.9 | 11.3 | 32.3 | 17.0 | 0.2
Cc1ccc2sc(NNC(=O)c3cc(=O)c4ccccc4o3)nc2c1C | 98.7* | 6.2 | -19.3 | 33.5 | 14.0 | 35.7
SMILES | ALR inh | HSF1 activator | core dimer inh | AI-2 QS modul | HSF1 inhib | PHOSPHO1 inh
O=C(Nc1nc2ccc(Cl)cc2s1)c1ccco1 | -3.3 | 26.8 | -0.6 | 11.5 | 10.2 | 1.0
CCOC(=O)/C=C/S(=O)(=O)c1ccc(NC(C)=O)cc1 | 98.1* | -10.6 | 0.8 | ? | -15.5 | 2.9
O=C(NNS(=O)(=O)c1ccccc1)c1ccc(S(=O)(=O)N2CCCCC2)cc1 | 29.6 | 7.8 | -2.9 | -95.6* | -6.8 | -5.1
COc1ccccc1CNC(=O)CSc1ccc(-c2cccs2)nn1 | . | 6.3 | 3.1 | 18.3 | -1.7 | -12.4
O=C(COc1nncc2ccccc12)Nc1c(F)c(F)c(F)c(F)c1F | -0.3 | 6.4 | 1.4 | -5.7 | -8.6 | 27.1
O=C(NC1CCCC1)C1CCCN(S(=O)(=O)c2cnc[nH]2)C1 (stereo unspecified) | 96.3* | -27.0 | -2.7 | 20.2 | -8.7 | 8.6
CC1(C)CC(NC(=O)c2ccc(Cl)c(S(=O)(=O)N(Cc3ccccc3)c3ccccc3)c2)CC(C)(C)N1 | -16.8 | 1.4 | 0.5 | 3.1 | -2.1 | .
CCOC(=O)c1ccc(NC(=O)NS(=O)(=O)c2ccc(C)cc2)cc1 | 18.1 | -65.2 | -2.1 | 6.7 | -58.0* | 18.5
CC(NS(=O)(=O)c1ccc2c(c1)oc(=O)n2C)c1ccccc1 (stereo unspecified) | . | -3.4 | 7.5 | 25.7 | -6.3 | 25.0
CCOc1ccc2nc(SCC(=O)NC(=O)NCc3ccco3)sc2c1 | -15.1 | -2.5 | 12.7 | 24.7 | -1.9 | 46.1
O=C(CCCCCn1c(=S)[nH]c2cc3c(cc2c1=O)OCO3)N1CCN(C(=O)c2ccco2)CC1 | -8.5 | -76.2 | 8.2 | -0.1 | -67.3* | -55.5
CC(=O)C1=C(c2ccccc2)N(C(C)=O)n2c(C)nnc2S1 | 98.7* | -9.6 | -61.6 | 4.8 | -12.7 | 15.9
CCN(CC)c1ccc(/C=C/C(=O)C2C(=O)C=C(C)OC2=O)cc1 (stereo unspecified) | 98.8* | 38.8 | 3.5 | 10.0 | 6.1 | -0.6
C(=N\C(/N=C/c1ccco1)c1ccco1)/c1ccco1 | -14.0 | 80.6* | 2.4 | 20.1 | 53.7 | 8.9
CC(=O)CSc1ncnc2sc3c(c12)CCC3 | 93.6* | -7.5 | 1.4 | 18.9 | -8.6 | 24.1
CCOC(=O)CN1NC2(CCCCC2)NC1=S | . | 8.2 | 3.0 | 14.0 | -13.9 | 100.3*
CN(Cc1ccccc1)S(=O)(=O)c1cccc(C(=O)O)c1 | 6.7 | 15.2 | 3.4 | 5.4 | -4.6 | 4.4
O=C(NCc1n[nH]c(=S)n1-c1ccc(F)cc1)c1ccc(S(=O)(=O)N2CCCC2)cc1 | 30.9 | . | -3.9 | 11.6 | . | 96.2*
Cn1c(SCc2cc(=O)n3cc(Br)ccc3n2)nnc1C1COc2ccccc2O1 (stereo unspecified) | 0.8 | 8.7 | 17.7 | 32.7 | 6.9 | 73.3*
CCN1/C(=C2/SC(=S)N(NC(C)=O)C2=O)Sc2ccc(OC)cc21 | 66.6 | 10.3 | -10.0 | 30.8 | -0.9 | 7.8
O=C(c1ccc(Br)cc1)N(Cc1ccco1)C1CCS(=O)(=O)C1 (stereo unspecified) | 9.9 | -17.1 | 1.3 | 10.2 | 0.6 | -16.8
O=C1NC(c2ccc(Cl)cc2)Nc2ccccc21 (stereo unspecified) | -34.7 | 70.1* | 2.1 | 17.4 | 30.1 | 22.0
COc1cccc(CNC(=O)CCNC(=O)c2ccccc2OC)c1 | 0.3 | 2.6 | -1.5 | 23.4 | -0.9 | 32.6
